Laboratory results from ChEMBL document CHEMBL1144738, “Cytotoxic diterpenoids and sesquiterpenoids from Pteris multifida” (J Nat Prod, 2008).
pIC50: −log10 of the molar value.

Legend:
HepG2 = experiment: Cytotoxicity against human HepG2 cells by SRB method; format: functional, cell-based
Method in brief: (§1)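 Adherent cells were grown in RPMI1640 with 10% FBS, 100 U/mL penicillin and 100 U/mL streptomycin, then plated and incubated for 24 h. They were exposed to test compounds at 10^-2 to 10^2 µM for 72 h. Growth inhibition was read by sulforhodamine B (SRB) staining and expressed as IC50, the mean of triplicate points. Adriamycin and taxotere were positive controls.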

K562 = experiment: Cytotoxicity against human K562 cells by WST-1 method
LoVo = experiment: Cytotoxicity against human LoVo cells by SRB method; format: functional, cell-based; method in brief: as §1
KB = experiment: Cytotoxicity against human KB cells by SRB method; format: functional, cell-based; method in brief: as §1

Row | Structure (SMILES) | pIC50 (HepG2) | pIC50 (K562) | pIC50 (LoVo) | pIC50 (KB)
1 | Cc1cc2c(c(C)c1CCO)C(=O)[C@H](C)[C@@H]2O[C@@H]1O[C@H](CO)[C@@H](OC(=O)/C=C/c2ccc(O)cc2)[C@H](O)[C@H]1O | 5.03 | 5.02 | < 3.40 | 4.62
2 | COc1cccc2c1C(=O)c1c(O)c3c(c(O)c1C2=O)C[C@@](O)(C(=O)CO)C[C@@H]3O[C@H]1C[C@H](N)[C@H](O)[C@H](C)O1 [DOXORUBICIN] | 7.22 | 7.05 | < 3.40 | < 3.40
3 | Cc1cc2c(c(C)c1CCO[C@@H]1O[C@H](CO)[C@@H](OC(=O)/C=C/c3ccc(O)cc3)[C@H](O)[C@H]1O)C(=O)[C@H](C)C2 | < 4.00 | 4.19 | < 3.40 | 4.34
4 | Cc1cc2c(c(C)c1CCO)C(=O)[C@@H](C)[C@@H]2O[C@@H]1O[C@H](CO)[C@@H](OC(=O)/C=C/c2ccc(O)cc2)[C@H](O)[C@H]1O | 5.06 | 4.97 | 4.95 | 4.85
5 | C=C1[C@@H]2CC[C@H]3[C@]4(C)C[C@H](O)C[C@](C)(CO)[C@H]4CC[C@]3([C@@H]2O)[C@H]1O | < 4.00 | < 4.00 | 4.12 | 4.16
6 | CC1(C)C[C@@H](O)C[C@]2(C)[C@@H]1[C@H](O)C[C@@]13C[C@@H](CC[C@H]12)[C@@](O)(CO)C3 | 4.08 | 4.09 | 4.04 | 4.27
7 | C=C1[C@@H]2CC[C@H]3[C@]4(C)C[C@H](O)C[C@](C)(CO)[C@H]4CC[C@]3(C2)[C@H]1O | < 4.00 | < 4.00 | 4.69 | 4.58
8 | CC(=O)O[C@@]12CO[C@@H]1C[C@H](O)[C@@]1(C)C(=O)[C@H](O)C3=C(C)[C@@H](OC(=O)[C@H](O)[C@@H](NC(=O)OC(C)(C)C)c4ccccc4)C[C@@](O)([C@@H](OC(=O)c4ccccc4)[C@H]21)C3(C)C [DOCETAXEL] | – | – | 8.71 | 8.94
